Assay results: PubChem BioAssay AID1296 (Columbia University Molecular Screening Center, 2008)
Hit rate of the full screen: of about 130,000 compounds, about 1,000 (0.77%) were called active. Not shown: some 1% with an inconclusive outcome.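 Rule for the calls: active = activation at 2 µM above a set limit, confirmed on inspection of the cell images; inconclusive = above the set limit but not confirmed on image inspection; inactive = the rest.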 Many of the other results were omitted from the sample, so actives are more common in it than they were.

Experiment: activators of insulin promoter-driven GFP, primary screen, imaging, TRM-6 cells (human fetal islet line), eGFP reporter, cell count (AID 1296;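 for activation: share of cells whose green reporter signal exceeds an intensity cutoff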;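 for normalized cell count: cells counted after 48 h compound exposure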)
Settings: at 2 µM; activation: stronger effect = higher value, plate-scaled: unstimulated 0, stimulated control 100; normalized cell count: measured here: cell count (toxicity)
How it was run: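 Assay system: TRM-6 human fetal islet cells, insulin promoter–eGFP reporter; Also added: 0.75 µM tamoxifen as reporter inducer; Schedule: 15 h tamoxifen pre-treatment, 48 h compound treatment at 37 °C; Signal: fixed-cell fluorescence microscopy, eGFP plus Hoechst; Read-out: percent activation from GFP-positive cell fraction; Control set: stimulated and unstimulated wells.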

Row | Compound | activation | normalized cell count [%]
1 | CCOC(=O)C(NC(=O)CC(C)C)(Nc1sc2c(c1C(N)=O)CCCC2)C(F)(F)F (stereo unspecified) | 450% (active) | 72.9
2 | CC(CC(=O)O)C(=O)c1ccc(Cl)c([N+](=O)[O-])c1 (stereo unspecified) | 6.67% (inactive) | 136
3 | COc1ccc(OCC(=O)N2CCN(C(=O)COc3ccccc3)CC2)cc1 | 411% (active) | 70.2
4 | COc1cc(NC(=O)CSc2nnc3ccc(-c4ccncc4)nn23)cc(OC)c1 | -5.26% (inactive) | 108
5 | CCOc1ccc(N2C(=O)Nc3ccccc3C2(O)C(=O)NCc2ccco2)cc1 (stereo unspecified) | 0% (inactive) | 74.7
6 | CC(=O)c1cc(-c2ccccc2)n(CCC(=O)NC2CCCCCC2)c1C | 5.71% (inactive) | 127
7 | Cc1ccsc1C1C(C#N)=C(N)OC2=C1C(=O)CC(C)(C)C2 (stereo unspecified) | 0% (inactive) | 62.4
8 | COc1ccc(-c2nc3ccccc3n2CCC(C)C)cc1OC | -9.86% (inactive) | 74.4
9 | O=C(CN1C(=O)CCC1=O)Nc1ccc(S(=O)(=O)N2CCOCC2)cc1 | -10% (inactive) | 72.6
10 | CN(c1ccccc1)c1ccc(/C=c2\s/c(=C(/C#N)C(=O)C(C)(C)C)n(Cc3ccco3)c2=O)cc1 | 178% (active) | 74.1
11 | O=C(CN1C(=O)NC2(CCCCC2)C1=O)NCCC1=CCCCC1 | -3.7% (inactive) | 86.8
12 | Cn1cccc1-c1nc2ccccc2n1C | 300% (active) | 75.7
13 | CN(C)c1nnnn1-c1ccc(Cl)cc1 | 0% (inactive) | 128
14 | N#C/C(=C\c1ccc(N2CCOCC2)o1)C(=O)N1CCOCC1 | 7.41% (inactive) | 99.1
15 | CCCC1NC(=S)NC(C)=C1C(C)=O (stereo unspecified) | 7.14% (inactive) | 103
16 | CC1Cc2ccccc2N1C(=O)CSc1nc2ccccc2o1 (stereo unspecified) | 7.14% (inactive) | 87.7
17 | CC(O)c1nc2ccccc2n1Cc1ccc([N+](=O)[O-])cc1 (stereo unspecified) | -2.94% (inactive) | 149
18 | Cc1ccc(S(=O)(=O)N(CC(=O)N2CCc3ccccc3C2)c2cccc(Cl)c2)cc1 | 5% (inactive) | 94.9
19 | Cc1cccc(C)c1OC(=O)CSc1nnc(-c2ccccc2)o1 | 487% (active) | 75.9
20 | COCCCNCCOCCOc1ccc(Cl)cc1Br | 6.67% (inactive) | 166
21 | Cc1ccc(C2CC2C(=O)NN)cc1 (stereo unspecified) | 0% (inactive) | 90.7
22 | O=C(COc1ccc2c(C(F)(F)F)cc(=O)oc2c1)Nc1ccc2c(c1)OCCO2 | 2.7% (inactive) | 112

Row | Compound | activation | normalized cell count [%]
23 | COC(=O)c1ccc(CSc2ccccc2C)o1 | 230% (active) | 122
24 | N#Cc1ccc(Oc2cc(C(F)(F)F)nc(-c3ccccn3)n2)cc1 | -9.09% (inactive) | 91.7
25 | CC1CC(C)CN(C(=O)CSc2ccsc2[N+](=O)[O-])C1 (stereo unspecified) | 0% (inactive) | 74.7
26 | Cn1c(SCC(=O)N2CCCc3ccccc32)nc2ccccc2c1=O | 57.1% (inactive) | 100
27 | COc1ccc(C(=O)N/N=c2\oc3ccccc3cc2C(N)=O)cc1 | 0% (inactive) | 70.8
28 | O=C(CCc1[nH]c2ccccc2c1Sc1ccccc1)N(CCO)CCO | -6.9% (inactive) | 121
29 | COc1ccc(C2CC(c3cccs3)Nc3nnnn32)cc1 (stereo unspecified) | -78.6% (inactive) | 120
30 | COc1cc(/C=C2/C(=O)ON=C2C)ccc1OCc1cccc(F)c1 | 0% (inactive) | 98.9
31 | Cc1nn(-c2ccccn2)c2c1C(c1ccncc1)C1=C(CC(C)(C)CC1=O)N2 (stereo unspecified) | -6.9% (inactive) | 120
32 | C=CCc1cccc2cc(C(=O)OCC)c(=O)oc12 | 7.14% (inactive) | 70.6
33 | CC(C)C[C@@H](N)c1nnc(SCC(=O)c2ccc(Cl)cc2)o1 | 533% (active) | 62.6
34 | CS(=O)(=O)N(CC(=O)Nc1ccc(Cl)c(Cl)c1)C1CCCCC1 | 5.71% (inactive) | 124
35 | Cc1nnc(SCc2cccc(Cl)c2)n(N)c1=O | 508% (active) | 36.8
36 | Cc1ccc(O)c(-c2cc(C(=O)NCc3ccccc3)[nH]n2)c1 | -7.14% (inactive) | 81.6
37 | CCOC(=O)c1c(NC(=O)CSc2nnc(C)c(=O)[nH]2)sc2c1CCC2 | 8.33% (inactive) | 125
38 | C=CCn1c(CCc2ccc(OC(C)C)cc2)n[nH]c1=S | 0% (inactive) | 117
39 | Cc1ccc(-c2noc(CSc3nnc(-c4ccccc4)n3C)n2)cc1 | -8.33% (inactive) | 65.9
40 | CCOC(=O)c1[nH]c2ccc(OC)cc2c1NC(=O)N1CCOCC1 | 3.57% (inactive) | 45.3
41 | COc1cc(NC(=S)NNC(=O)CC(C)C)c(OC)cc1Cl | 9.38% (inactive) | 70.7
42 | Cc1cs/c(=N\N=C\c2ccc(O)cc2)n1Cc1ccco1 | -7.69% (inactive) | 109
43 | Nc1ccc(-n2nncc2-c2ccco2)cc1 | 406% (active) | 53.5
